Assay results as given in ChEMBL document CHEMBL1156237, “Antiviral activity of benzimidazole derivatives. II. Antiviral activity of 2-phenylbenzimidazole derivatives” (Bioorg Med Chem, 2010).
pEC50: −log10 of the molar value. Calls of active or inactive are those of the source. The rule behind the calls is not given here.

What was measured:
[1] = test system: Human alphaherpesvirus 1; assay: Antiviral activity against HSV1 KOS infected in african green monkey Vero cells after 3 days by plaque reduction assay; format: functional, organism-based; conditions: Human alphaherpesvirus 1, KOS, 72 h
Method in brief: (§1)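 Plaque reduction assay. Vero 76 cells at 2 × 10^5/well, grown overnight to confluence in D-MEM with 10% FBS. Infected 2 h with 50–100 PFU/well, unadsorbed virus removed. Overlay of D-MEM with 1% inactivated FBS and 0.75% methylcellulose, with or without serial compound dilutions. Incubated at 37 °C for 3 days (HSV-1 KOS, CVB-2 Ohio-1) or 5 days (RSV A2). Fixed and stained with crystal violet in 50% ethanol; plaques counted; EC50 by linear regression.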

[2] = test system: Respiratory syncytial virus; assay: Antiviral activity against RSV A2 infected in african green monkey Vero cells after 5 days by plaque reduction assay; format: functional, organism-based; method in brief: as §1
[3] = test system: Poliovirus 1; assay: Antiviral activity against Polio virus type1 Sabin strain Chat infected in african green monkey Vero cells after 2 days by plaque reduction assay; format: functional, organism-based, Human poliovirus 1 strain Sabin; conditions: Enterovirus C, 48 h
[4] = Cytotoxicity against african green monkey Vero cells; format: cell-based; conditions: chlorocebus sabaeus
Method in brief: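 Vero 76 monolayers exposed to serial compound dilutions, run in parallel on the same 24-well plates as the plaque-reduction assays. CC50 is the concentration reducing viability of mock-infected cells by 50%.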

[5] = test system: Coxsackievirus B2; assay: Antiviral activity against Human coxsackievirus B2 Ohio-1 infected in african green monkey Vero cells after 3 days by plaque reduction assay; format: functional, organism-based, Coxsackievirus B2 (strain Ohio-1); conditions: Enterovirus B, Vero, 72 h; method in brief: as §1
[6] = Cytotoxicity against BHK cells after 48 to 96 hrs by MTT assay; format: cell-based, Mesocricetus auratus; conditions: hamster
Method in brief: (§2)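 Cell seeding: MDBK at 6 × 10^5 cells/mL in MEM-E with 10% horse serum and 1 mM Na pyruvate; BHK at 1 × 10^6 cells/mL in MEM-E with 10% FBS. Serial compound dilutions, 37 °C, 5% CO2. Viability of mock-infected cells by MTT after 48–96 h; CC50 is the concentration reducing viability by 50%.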

[7] = test system: Yellow fever virus; assay: Antiviral activity against Yellow fever virus 17D infected in BHK cells assessed as protection from virus-induced cytopathogenicity after 3 to 4 days by MTT method; format: functional, organism-based
[8] = test system: Bovine viral diarrhea virus 1; assay: Antiviral activity against Bovine viral diarrhea virus NADL infected in MDBK cells assessed as protection from virus-induced cytopathogenicity after 3 to 4 days by MTT method; format: functional, organism-based, Bovine viral diarrhea virus 1-NADL; conditions: Bovine viral diarrhea virus isolates and strains, MDBK
Method in brief: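 Cytopathogenicity protection assay. MDBK cells at 3 × 10^4/well, grown overnight to confluence. Infected with BVDV NADL at m.o.i. 0.01 in MEM-E with 0.5% inactivated FBS, 1 mM Na pyruvate and 1% kanamycin. Serial compound dilutions added after 1 h. After 3–4 days at 37 °C, viability read by MTT; EC50 is the concentration giving 50% protection.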

[9] = test system: Vesicular stomatitis virus; assay: Antiviral activity against VSV Indiana lab infected in african green monkey Vero cells after 2 days by plaque reduction assay; format: functional, organism-based
[10] = test system: Human immunodeficiency virus 1; assay: Antiviral activity against HIV1 3B infected in human MT4 cells assessed as protection from virus-induced cytopathogenicity after 4 days by MTT method; format: functional, organism-based
Method in brief: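 MT-4 cells, 1 × 10^4/well in RPMI with or without serial compound dilutions, infected with HIV-1 IIIB, 100 CCID50 (m.o.i. 0.01). Protection from virus-induced cytopathogenicity read by MTT.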

[11] = Cytotoxicity against MDBK cells after 48 to 96 hrs by MTT assay; format: cell-based, Bos taurus; conditions: cattle, MDBK cells; method in brief: as §2
[12] = Cytotoxicity against human MT4 cells after 96 hrs by MTT assay; format: cell-based; conditions: MT4 cells
Method in brief: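 Exponentially growing MT-4 cells at 1 × 10^5 cells/mL in RPMI-1640 with 10% FCS, exposed to serial compound dilutions at 37 °C, 5% CO2. Viability by MTT after 96 h; CC50 is the concentration reducing viability of mock-infected cells by 50%.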

Compound: COc1c(C)c2c(c(O)c1C/C=C(\C)CCC(=O)O)C(=O)OC2 [MYCOPHENOLIC ACID]
- pEC50 [1]: < 4.89
- pEC50 ([2]; human respiratory syncytial virus, A2, Vero, 120 h): 6.22
- pEC50 [3]: < 4.89
- CC50 [4]: ≥ 13 µM
- pEC50 [5]: < 4.89
- CC50 [6]: > 100 µM
- pEC50 [7]: < 4.00
- pEC50 [8]: < 4.38

Compound: O=C(CN1CCCC1)Nc1ccc(-c2nc3ccccc3[nH]2)cc1
- pEC50 [1]: < 4.00
- Activity [9]: inactive
- pEC50 [3]: 4.05
- CC50 [4]: > 100 µM
- pEC50 [5]: 4.96
- CC50 [6]: 55 µM
- pEC50 [7]: 4.72
- pEC50 [8]: 5.00
- Activity [10]: inactive
- CC50 [11]: 70 µM
- CC50 at 96 h [12]: 40 µM

Compound: O=C(CN1CCOCC1)Nc1ccc(-c2nc3ccccc3[nH]2)cc1
- pEC50 [1]: < 4.00
- Activity [9]: inactive
- pEC50 [3]: < 4.00
- CC50 [4]: > 100 µM
- pEC50 [5]: < 4.00
- CC50 [6]: > 100 µM
- pEC50 [7]: < 4.00
- pEC50 [8]: < 4.11
- Activity [10]: inactive
- CC50 [11]: 77 µM
- CC50 at 96 h [12]: 100 µM

Compound: CC(=O)Nc1ccc(-c2nc3ccccc3[nH]2)cc1
- pEC50 [1]: < 4.00
- Activity [9]: inactive
- pEC50 [3]: < 4.00
- CC50 [4]: > 100 µM
- pEC50 [5]: 4.06
- CC50 [6]: > 100 µM
- pEC50 [7]: < 4.00
- pEC50 [8]: 4.05
- Activity [10]: inactive
- CC50 [11]: > 100 µM
- CC50 at 96 h [12]: 100 µM

Compound: O=C(CN1CCCCC1)Nc1ccc(-c2nc3ccccc3[nH]2)cc1
- pEC50 [1]: < 4.00
- Activity [9]: inactive
- pEC50 [3]: < 4.00
- CC50 [4]: > 100 µM
- pEC50 [5]: 4.77
- CC50 [6]: 31 µM
- pEC50 [7]: < 4.51
- pEC50 [8]: 5.15
- Activity [10]: inactive
- CC50 [11]: 18 µM
- CC50 at 96 h [12]: 31 µM

Compound: O=C(CN1CCN(c2ccccc2)CC1)Nc1ccc(-c2nc3cc(C(F)(F)F)ccc3[nH]2)cc1
- pEC50 [1]: < 4.00
- Activity [9]: inactive
- pEC50 [3]: < 4.00
- CC50 [4]: > 100 µM
- pEC50 [5]: < 4.00
- CC50 [6]: > 100 µM
- pEC50 [7]: < 4.00
- pEC50 [8]: < 4.49
- Activity [10]: inactive
- CC50 [11]: 32 µM
- CC50 at 96 h [12]: 0.9 µM

Compound: O=C(Nc1ccc(-c2nc3cc(C(F)(F)F)ccc3[nH]2)cc1)Nc1ccc(-c2nc3cc(C(F)(F)F)ccc3[nH]2)cc1
- pEC50 [1]: < 4.00
- Activity [9]: inactive
- pEC50 [3]: < 4.00
- CC50 [4]: > 100 µM
- pEC50 [5]: < 4.00
- CC50 [6]: 17 µM
- pEC50 [7]: < 4.77
- pEC50 [8]: < 4.00
- Activity [10]: inactive
- CC50 [11]: > 100 µM
- CC50 at 96 h [12]: > 100 µM

Compound: CCC(=O)Nc1ccc(-c2nc3ccccc3[nH]2)cc1
- pEC50 [1]: < 4.00
- Activity [9]: inactive
- pEC50 [3]: 4.46
- CC50 [4]: > 100 µM
- pEC50 [5]: 5.05
- CC50 [6]: ≥ 100 µM
- pEC50 [7]: < 4.00
- pEC50 [8]: 4.33
- Activity [10]: inactive
- CC50 [11]: > 100 µM
- CC50 at 96 h [12]: 35 µM

Compound: O=C(CNC12CC3CC(CC(C3)C1)C2)Nc1ccc(-c2nc3cc(C(F)(F)F)ccc3[nH]2)cc1
- pEC50 [1]: 4.35
- Activity [9]: inactive
- pEC50 [3]: < 4.35
- CC50 [4]: 45 µM
- pEC50 [5]: < 4.35
- CC50 [6]: 18 µM
- pEC50 [7]: < 4.74
- pEC50 [8]: < 4.64
- Activity [10]: inactive
- CC50 [11]: 23 µM
- CC50 at 96 h [12]: 15 µM

Compound: O=C(O)CCC(=O)Nc1ccc(-c2nc3cc(C(F)(F)F)ccc3[nH]2)cc1
- pEC50 [1]: < 4.00
- Activity [9]: inactive
- pEC50 [3]: < 4.00
- CC50 [4]: > 100 µM
- pEC50 [5]: < 4.00
- CC50 [6]: > 100 µM
- pEC50 [7]: < 4.00
- pEC50 [8]: < 4.00
- Activity [10]: inactive
- CC50 [11]: > 100 µM
- CC50 at 96 h [12]: > 100 µM

Compound: O=C(CN1CCCCC1)Nc1ccc(-c2nc3cc(C(F)(F)F)ccc3[nH]2)cc1
- pEC50 [1]: < 4.51
- Activity [9]: inactive
- pEC50 [3]: < 4.51
- CC50 [4]: 31 µM
- pEC50 [5]: 5.05
- CC50 [6]: 12 µM
- pEC50 [7]: < 4.92
- pEC50 [8]: 5.70
- Activity [10]: inactive
- CC50 [11]: 6 µM
- CC50 at 96 h [12]: 6 µM

Compound: O=c1cnn([C@@H]2O[C@H](CO)[C@@H](O)[C@H]2O)c(=O)[nH]1 (stereo in doubt; form 2) [6-AZAURIDINE]
- pEC50 [1]: < 4.70
- pEC50 ([2]; vero): 5.92
- pEC50 [5]: < 4.70
- CC50 [6]: > 100 µM
- pEC50 [7]: 4.59
- pEC50 [8]: < 4.00
- CC50 [11]: > 100 µM

Compound: O=C(CCl)Nc1ccc(-c2nc3cc(C(F)(F)F)ccc3[nH]2)cc1
- pEC50 [1]: < 4.46
- Activity [9]: inactive
- pEC50 [3]: < 4.46
- CC50 [4]: 35 µM
- pEC50 [5]: 4.62
- CC50 [6]: 22 µM
- pEC50 [7]: < 4.66
- pEC50 [8]: < 4.77
- Activity [10]: inactive
- CC50 [11]: 17 µM
- CC50 at 96 h [12]: 5 µM

Compound: Nc1ccc(-c2nc3cc(C(F)(F)F)ccc3[nH]2)cc1
- pEC50 [1]: < 4.00
- Activity [9]: inactive
- pEC50 [3]: 4.33
- CC50 [4]: > 100 µM
- pEC50 [5]: 4.77
- CC50 [6]: 100 µM
- pEC50 [7]: < 4.00
- pEC50 [8]: 4.82
- Activity [10]: inactive
- CC50 [11]: 82 µM
- CC50 at 96 h [12]: 62 µM

Compound: O=C(CN1CCOCC1)Nc1ccc(-c2nc3cc(C(F)(F)F)ccc3[nH]2)cc1
- pEC50 [1]: < 4.00
- Activity [9]: inactive
- pEC50 [3]: < 4.00
- CC50 [4]: > 100 µM
- pEC50 [5]: < 4.00
- CC50 [6]: 86 µM
- pEC50 [7]: < 4.07
- pEC50 [8]: < 4.00
- Activity [10]: inactive
- CC50 [11]: > 100 µM
- CC50 at 96 h [12]: > 100 µM

Compound: O=C(CN1CCSCC1)Nc1ccc(-c2nc3cc(C(F)(F)F)ccc3[nH]2)cc1
- pEC50 [1]: < 4.00
- Activity [9]: inactive
- pEC50 [3]: < 4.00
- CC50 [4]: > 100 µM
- pEC50 [5]: < 4.00
- CC50 [6]: > 100 µM
- pEC50 [7]: < 4.00
- pEC50 [8]: < 4.00
- Activity [10]: inactive
- CC50 [11]: > 100 µM
- CC50 at 96 h [12]: 6 µM
